Source: ChEMBL document CHEMBL2034909, “Inhibition of thioredoxin reductase by a novel series of bis-1,2-benzisoselenazol-3(2H)-ones: Organoselenium compounds for cancer therapy” (Bioorg Med Chem, 2012)
Active and inactive are the calls of the source. The calls are words filed in the database; no cut-off is given here.

Experiments:
[1] = biological target: T1, Thioredoxin reductase 1, cytoplasmic (Rattus norvegicus) (UniProt O89049); test: (§1) Inhibition of TrxR1 in rat liver homogenate preincubated for 5 mins measured by DNTB assay; type: tissue-based
T1 sequence (whole entry): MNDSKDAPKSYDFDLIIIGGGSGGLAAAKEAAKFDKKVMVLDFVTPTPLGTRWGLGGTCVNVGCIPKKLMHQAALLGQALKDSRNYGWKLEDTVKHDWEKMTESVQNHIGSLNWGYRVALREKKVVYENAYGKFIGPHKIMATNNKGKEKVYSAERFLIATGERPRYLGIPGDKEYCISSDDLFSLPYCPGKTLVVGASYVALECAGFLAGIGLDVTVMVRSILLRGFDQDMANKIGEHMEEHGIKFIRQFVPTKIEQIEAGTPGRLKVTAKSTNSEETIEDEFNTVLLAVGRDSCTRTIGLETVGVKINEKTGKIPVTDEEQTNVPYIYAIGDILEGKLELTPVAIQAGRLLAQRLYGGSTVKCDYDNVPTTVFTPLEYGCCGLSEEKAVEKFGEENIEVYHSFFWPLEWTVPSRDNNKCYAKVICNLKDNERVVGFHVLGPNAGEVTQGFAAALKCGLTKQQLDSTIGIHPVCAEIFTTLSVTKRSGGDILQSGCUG
Outline: (§2)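 Rat liver TrxR (purified, 10 μg) in 100 mM potassium phosphate, 2 mM EDTA, pH 7.4 with NADPH, pre-incubated 5 min with inhibitor (DMSO control) at room temperature. DTNB was then added and A412 increase followed over the first 120 s. IC50 given as mean ± SD of triplicate experiments.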

[2] = biological target: T2, Thioredoxin reductase 1, cytoplasmic (Rattus norvegicus, UniProt O89049); test: as §1; type: tissue-based; outline: as §2
T2 sequence (O89049 whole entry): T1 sequence (whole entry)

[3] = test system: MIA PaCa-2; test: Growth inhibition of human MIAPaCa2 cells after 48 hrs by MTT assay; type: functional, cell-based; conditions: MIA PaCa-2, 48 h
Outline: (§3)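 Exponentially growing cells were seeded at 4000–5000 per well. LoVo was grown in RPMI 1640 and MIA PaCa-2 and U87 MG in DMEM, each with 10% FBS and penicillin/streptomycin at 37 °C under 5% CO2. Compounds in DMSO (0–50 μM) were added for 48 h, and growth was read by MTT.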

[4] = Growth inhibition of human U87MG cells after 48 hrs by MTT assay; type: functional, cell-based, U-87MG ATCC; conditions: U-87 MG; outline: as §3
[5] = test system: LoVo; test: Growth inhibition of human LoVo cells after 48 hrs by MTT assay; type: functional, cell-based; outline: as §3
[6] = biological target: T3, Thioredoxin reductase (Homo sapiens, UniProt Q16881+Q9NNW7+Q86VQ6); test: Inhibition of TrxR in human U87MG cells after 12 hrs by insulin-reducing method; type: cell-based; conditions: for IC50: u-87mg atcc; for inhibition: U-87MG ATCC
Outline: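 U87 MG cells were treated with graded compound concentrations for 12 h, with 1% DMSO as control. Reactions were quenched with guanidine-HCl/DTNB and read at A412. The Trx-free blank was subtracted.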

[7] = biological target: T3, Thioredoxin reductase; test: Inhibition of TrxR in human U87MG cells at 20 uM after 12 hrs by insulin-reducing method; type: cell-based; conditions: U-87MG ATCC
Outline: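 U87 MG glioma cells were treated with compound for 12 h (1% DMSO control), washed in PBS, lysed in Triton/deoxycholate/EDTA/SDS/PMSF buffer and spun at 13000g. Lysate protein (40 µg, BCA) was incubated 30 min at 37 °C with HEPES pH 7.6, EDTA, 1 mM NADPH, 1 µM E. coli Trx and 2.5 mg/ml insulin. Quench with guanidine-HCl/DTNB, read A412, subtract the no-Trx blank.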

[8] = Mixed type inhibition of TrxR by Michaelis-Menten plot analysis
[9] = Time dependent inhibition of TrxR
[10] = Reversible inhibition of TrxR by ultrafiltration assay
[11] = biological target: T4, Glutathione reductase, mitochondrial (Homo sapiens) (UniProt P00390); test: Inhibition of human glutathione reductase at 100 uM after 10 mins by GSSH reduction assay
T4 sequence (whole entry): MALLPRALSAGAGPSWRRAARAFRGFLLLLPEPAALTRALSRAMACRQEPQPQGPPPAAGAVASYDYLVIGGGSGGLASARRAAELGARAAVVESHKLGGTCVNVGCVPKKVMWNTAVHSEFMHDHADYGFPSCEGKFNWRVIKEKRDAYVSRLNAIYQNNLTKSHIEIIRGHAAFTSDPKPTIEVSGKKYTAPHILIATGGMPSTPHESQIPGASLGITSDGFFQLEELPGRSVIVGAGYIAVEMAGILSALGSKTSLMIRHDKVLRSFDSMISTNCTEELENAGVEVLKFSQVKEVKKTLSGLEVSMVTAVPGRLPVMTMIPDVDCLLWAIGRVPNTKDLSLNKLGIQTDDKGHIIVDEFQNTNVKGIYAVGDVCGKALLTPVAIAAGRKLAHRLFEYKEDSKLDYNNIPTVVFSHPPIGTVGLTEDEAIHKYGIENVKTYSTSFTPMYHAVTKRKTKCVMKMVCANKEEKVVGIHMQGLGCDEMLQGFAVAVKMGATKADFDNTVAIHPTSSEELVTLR

[12] = Binding affinity to TrxR Sec498 residue at pH 8.5 after 2 hrs by BIAM assay
[13] = Binding affinity to TrxR Cys497 residue at pH 8.5 after 2 hrs by BIAM assay
[14] = Binding affinity to TrxR Sec498 residue at pH 6.5 after 2 hrs by BIAM assay
[15] = biological target: T3, Thioredoxin reductase; test: Inhibition of human C-terminal truncated TrxR; type: protein assay
[16] = species on record: Homo sapiens; test: Inhibition of human […] Sec498Cys mutant at 100 uM after 10 mins by GSSH reduction assay

| Structure (SMILES) | inhibition [1] | IC50 [2] | IC50 [3] | IC50 [4] | further results |
| --- | --- | --- | --- | --- | --- |
| O=c1c2ccccc2[se]n1CCCCCn1[se]c2ccccc2c1=O | Dose-dependent effect | 1.95 µM | 3.27 µM | 6.05 µM | IC50 [5]: 5.5 µM |
| O=c1c2ccccc2[se]n1-c1ccc(-n2[se]c3ccccc3c2=O)cc1 | Dose-dependent effect | 34.3 µM | > 50 µM | > 50 µM | – |
| O=c1c2ccccc2[se]n1CCCCn1[se]c2ccccc2c1=O | Dose-dependent effect | 1.03 µM | – | – | – |
| O=c1c2ccccc2[se]n1CCCn1[se]c2ccccc2c1=O | Dose-dependent effect | 0.78 µM | – | – | – |
| O=c1c2ccccc2[se]n1CCn1[se]c2ccccc2c1=O [ETHASELEN] | Dose-dependent effect | – | 3.79 µM | 6.41 µM | IC50 [5]: 7.67 µM; inhibition [6]: Dose-dependent effect; IC50 [6]: 5 µM; inhibition [11]: inactive; inhibition [15]: inactive; inhibition [16]: inactive |
| O=c1c2ccc(Cl)cc2[se]n1CCn1[se]c2cc(Cl)ccc2c1=O | Dose-dependent effect | 2.87 µM | > 50 µM | > 50 µM | – |
| O=c1c2cc(Br)ccc2[se]n1CCn1[se]c2ccc(Br)cc2c1=O | Dose-dependent effect | 1.58 µM | > 50 µM | > 50 µM | inhibition [6]: Dose-dependent effect |
| O=c1c2ccccc2[se]n1C1CCCCC1n1[se]c2ccccc2c1=O (centres undefined) | Dose-dependent effect | 12.8 µM | 11.5 µM | > 50 µM | IC50 [5]: 17.2 µM |
| O=c1c2cc(F)ccc2[se]n1CCCn1[se]c2ccc(F)cc2c1=O | Dose-dependent effect | 0.86 µM | – | – | – |
| O=c1c2cc(F)ccc2[se]n1CCn1[se]c2ccc(F)cc2c1=O | Dose-dependent effect | 0.28 µM | 3.07 µM | 6.95 µM | IC50 [5]: 4.55 µM |
| Cc1ccc2[se]n(C3CCC(n4[se]c5ccc(C)cc5c4=O)CC3)c(=O)c2c1 (centres undefined) | Dose-dependent effect | > 50 µM | – | – | – |
| O=c1c2cc(Cl)ccc2[se]n1CCn1[se]c2ccc(Cl)cc2c1=O | Dose-dependent effect | 1.31 µM | > 50 µM | > 50 µM | – |
| O=c1c2ccc(F)cc2[se]n1CCn1[se]c2cc(F)ccc2c1=O | Dose-dependent effect | 0.82 µM | 8.47 µM | 12.6 µM | – |
| O=c1c2cc(O)ccc2[se]n1CCn1[se]c2ccc(O)cc2c1=O | Dose-dependent effect | 0.32 µM | 5.3 µM | 6.6 µM | IC50 [5]: 6.53 µM |
| Cc1ccc2[se]n(CCn3[se]c4ccc(C)cc4c3=O)c(=O)c2c1 | Dose-dependent effect | 1.26 µM | 5.94 µM | 17.8 µM | IC50 [5]: 6.12 µM; inhibition [6]: Dose-dependent effect |
| O=c1c2ccccc2[se]n1Cc1ccc(-n2[se]c3ccccc3c2=O)cc1 | Dose-dependent effect | 47.7 µM | > 50 µM | – | IC50 [5]: > 50 µM |
| O=c1c2cc([N+](=O)[O-])ccc2[se]n1CCn1[se]c2ccc([N+](=O)[O-])cc2c1=O | Dose-dependent effect | 0.57 µM | > 50 µM | > 50 µM | inhibition [6]: Dose-dependent effect |
| O=c1c2ccccc2on1CCn1oc2ccccc2c1=O | Dose-dependent effect | > 100 µM | – | – | – |
| O=c1c2ccccc2sn1CCn1sc2ccccc2c1=O | Dose-dependent effect | 48.1 µM | – | – | – |
| Cc1ccc2[se]n(CCCn3[se]c4ccc(C)cc4c3=O)c(=O)c2c1 | Dose-dependent effect | 1.16 µM | – | – | – |
| CC(=O)Oc1ccc2[se]n(CCn3[se]c4ccc(OC(C)=O)cc4c3=O)c(=O)c2c1 | Dose-dependent effect | 22.6 µM | 10.2 µM | 20.8 µM | – |

The next lines start with results.

| inhibition [1] | IC50 [2] | Structure (SMILES) | IC50 [3] | IC50 [4] | further results |
| --- | --- | --- | --- | --- | --- |
| Dose-dependent effect | 4.49 µM | O=c1c2ccccc2[se]n1CCCCCCCCn1[se]c2ccccc2c1=O | – | – | – |
| Dose-dependent effect | 1.64 µM | O=c1c2cc(F)ccc2[se]n1CCCCn1[se]c2ccc(F)cc2c1=O | – | – | – |
| Dose-dependent effect | 1.8 µM | O=c1c2cc(Cl)ccc2[se]n1CCCCCn1[se]c2ccc(Cl)cc2c1=O | – | – | – |
| Dose-dependent effect | 0.13 µM | COc1ccc2[se]n(CCn3[se]c4ccc(OC)cc4c3=O)c(=O)c2c1 | 2.84 µM | 1.64 µM | IC50 [5]: 5.28 µM; IC50 [6]: 2 µM; inhibition [7]: > 90%; inhibition [8]: Active; inhibition [9]: Active; inhibition [10]: Active; inhibition [11]: < 30%; inhibition [12]: Dose-dependent effect; inhibition [13]: Dose-dependent effect; inhibition [14]: Dose-dependent effect |
| Dose-dependent effect | 4.91 µM | Cc1ccc2[se]n(CCCCCCn3[se]c4ccc(C)cc4c3=O)c(=O)c2c1 | – | – | – |
| Dose-dependent effect | 2.38 µM | Cc1ccc2[se]n(CCCCn3[se]c4ccc(C)cc4c3=O)c(=O)c2c1 | – | – | – |
| Dose-dependent effect | 4.54 µM | O=c1c2ccc(Cl)cc2[se]n1CCCCCn1[se]c2cc(Cl)ccc2c1=O | – | – | – |
| Dose-dependent effect | 3.16 µM | Cc1ccc2[se]n(CCCCCn3[se]c4ccc(C)cc4c3=O)c(=O)c2c1 | 6.71 µM | 12.2 µM | IC50 [5]: 16.6 µM |
| Dose-dependent effect | 2.91 µM | O=c1c2ccc(F)cc2[se]n1CCCCCn1[se]c2cc(F)ccc2c1=O | – | – | – |
| Dose-dependent effect | 1.59 µM | O=c1c2cc(Br)ccc2[se]n1CCCCCn1[se]c2ccc(Br)cc2c1=O | – | – | – |
| Dose-dependent effect | 3.87 µM | O=c1c2cc(F)ccc2[se]n1CCCCCn1[se]c2ccc(F)cc2c1=O | – | – | – |
| Dose-dependent effect | 5.85 µM | O=c1c2ccccc2[se]n1CCCCCCCn1[se]c2ccccc2c1=O | – | – | – |
| Dose-dependent effect | 1.66 µM | O=c1c2ccccc2[se]n1CCCCCCn1[se]c2ccccc2c1=O | – | – | – |
